Reference: ChEMBL document CHEMBL1122849, “Synthesis and properties of bis(2,2-dimethylaziridinyl)phosphinic amides: a series of new antineoplastic agents” (1985)
“And” between values parts separate entries of the source, which are not always exact repeats. Equal entries are not always repeated.

Columns and labels:
B16 [1] = test: Compound was evaluated for the antineoplastic activity on B16 Melanoma cells at the optimal dose of 160 mg/kg through intraperitoneal route on days 1,5,9; assay type: functional, Mus musculus
P388 [2] = test: Compound was evaluated for the antineoplastic activity against P388 leukemia at an optimal dose of 256 mg/kg administered intraperitoneally; assay type: functional, Mus musculus; conditions: route intraperitoneal
B16 [3] = test: Compound was evaluated for the antineoplastic activity on B16 Melanoma cells at the optimal dose of 80 mg/kg through intraperitoneal route on days 1,5,9; assay type: functional, Mus musculus
Mus musculus [4] = species on record: Mus musculus; test: Tumor free mice out of 6 surviving to day 30 or beyond was determined; assay type: functional
Procedure, shortened: (§1)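 Surviving mice were autopsied when the experiment ended. A mouse was scored cured if tumor-free with no visible disease at day 30 (P388, L1210) or day 60 (B16, C26, M109). Groups held 6, 10 or 8 mice.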

B16 [5] = test: Compound was evaluated for the antineoplastic activity on B16 Melanoma cells at the optimal dose of 120 mg/kg through intraperitoneal route on days 1,5,9; assay type: functional, Mus musculus
Colon 26 [6] = test: Antitumor activity against C26 implants through subcutaneous route along with the optimal dose of 120 mg/kg through intraperitoneal injection on 5,8 days; assay type: functional, Mus musculus
B16 [7] = test: Compound was evaluated for the antineoplastic activity on B16 Melanoma cells at the optimal dose of 100 mg/kg through intraperitoneal route on days 1,5,9; assay type: functional, Mus musculus
M109 [8] = test: Antitumor activity against M109 implants through intraperitoneal route along with the optimal dose of 150 mg/kg through intraperitoneal route on 1,4 days; assay type: functional, Mus musculus
P388 [9] = test: Compound was evaluated for the antineoplastic activity against P388 leukemia at an optimal dose of 80 mg/kg administered intraperitoneally; assay type: functional, Mus musculus; conditions: route intraperitoneal
Colon 26 [10] = test: Antitumor activity against C26 implants through intraperitoneal route along with the optimal dose of 120 mg/kg through intraperitoneal injection on 5,8 days; assay type: functional, Mus musculus
M109 [11] = test: Antitumor activity against M109 implants through subcutaneous route along with the optimal dose of 100 mg/kg through intraperitoneal route on 1,4 days; assay type: functional, Mus musculus
P388 [12] = test: Compound was evaluated for the antineoplastic activity against P388 leukemia at an optimal dose of 64 mg/kg administered intraperitoneally; assay type: functional, Mus musculus; conditions: route intraperitoneal
Colon 26 [13] = test: Antitumor activity against C26 implants through intraperitoneal route along with the optimal dose of 50 mg/kg through intraperitoneal injection on 1,4 days; assay type: functional, Mus musculus
Mus musculus [14] = species on record: Mus musculus; test: Tumor free mice out of 10 surviving to day 60 was determined; assay type: functional; procedure, shortened: as §1
Colon 26 [15] = test: Antitumor activity against C26 implants through intraperitoneal route along with the optimal dose of 80 mg/kg through intraperitoneal injection on 1,4 days; assay type: functional, Mus musculus
B16 [16] = test: Compound was evaluated for the antineoplastic activity on B16 Melanoma cells at the optimal dose of 60 mg/kg through intraperitoneal route on days 1,5,9; assay type: functional, Mus musculus
Colon 26 [17] = test: Antitumor activity against C26 implants through subcutaneous route along with the optimal dose of 60 mg/kg through intraperitoneal injection on 1,4 days; assay type: functional, Mus musculus
B16 [18] = test: Compound was evaluated for the antineoplastic activity on B16 Melanoma cells at the optimal dose of 10 mg/kg through intraperitoneal route on days 1,5,9; assay type: functional, Mus musculus
L1210 [19] = test: Compound was evaluated for the antineoplastic activity on L1210 leukemia cell line at the optimal dose of 180 mg/kg administered intraperitoneally on day 1 following intraperitoneal implant of 10e 6 L1210 cells, in six mice.9; assay type: functional, Mus musculus
P388 [20] = test: Compound was evaluated for the antineoplastic activity against P388 leukemia at an optimal dose of 128 mg/kg administered intraperitoneally; assay type: functional, Mus musculus; conditions: route intraperitoneal
B16 [21] = test: (§2) Compound was evaluated for the antineoplastic activity on B16 Melanoma cells at the optimal dose of 40 mg/kg through intraperitoneal route on days 1,5,9; assay type: functional, Mus musculus
B16 [22] = test: as §2; assay type: functional, Mus musculus; remark: listed apart in the source
Colon 26 [23] = test: Antitumor activity against C26 implants through intraperitoneal route along with the optimal dose of 120 mg/kg through intraperitoneal injection on 1,4 days; assay type: functional, Mus musculus
Colon 26 [24] = test: Antitumor activity against C26 implants through subcutaneous route along with the optimal dose of 50 mg/kg through intraperitoneal injection on 1,4 days; assay type: functional, Mus musculus
M109 [25] = test: Antitumor activity against M109 implants through subcutaneous route along with the optimal dose of 70 mg/kg through intravenously route on 1,4 days; assay type: functional, Mus musculus; conditions: route intravenous
M109 [26] = test: Antitumor activity against M109 implants through subcutaneous route along with the optimal dose of 70 mg/kg through intraperitoneal route on 1,4 days; assay type: functional, Mus musculus
L1210 [27] = test: Compound was evaluated for the antineoplastic activity on L1210 leukemia cell line at the optimal dose of 60 mg/kg administered intraperitoneally on day 1 following intraperitoneal implant of 10e 6 L1210 cells, in six mice; assay type: functional, Mus musculus
Mus musculus [28] = species on record: Mus musculus; test: Tumor free mice out of 8 surviving to day 60 or beyond was determined; assay type: functional; procedure, shortened: as §1
B16 [29] = test: Compound was evaluated for the antineoplastic activity on B16 Melanoma cells at the optimal dose of 50 mg/kg through intraperitoneal route on days 1,5,9; assay type: functional, Mus musculus
Colon 26 [30] = test: Antitumor activity against C26 implants through intraperitoneal route along with the optimal dose of 60 mg/kg through intraperitoneal injection on 1,4 days; assay type: functional, Mus musculus
Colon 26 [31] = test: Antitumor activity against C26 implants through subcutaneous route along with the optimal dose of 25 mg/kg through intraperitoneal injection on 1,4 days; assay type: functional, Mus musculus
L1210 [32] = test: Compound was evaluated for the antineoplastic activity on L1210 leukemia cell line at the optimal dose of 180 mg/kg administered intraperitoneally on day 1 following intraperitoneal implant of 10e 6 L1210 cells, in six mice; assay type: functional, Mus musculus
B16 [33] = test: Compound was evaluated for the antineoplastic activity on B16 Melanoma cells at the optimal dose of 36 mg/kg through intraperitoneal route on days 1,5, 9; assay type: functional, Mus musculus
B16 [34] = test: Compound was evaluated for the antineoplastic activity on B16 Melanoma cells at the optimal dose of 18 mg/kg through intraperitoneal route on days 1,5, 9; assay type: functional, Mus musculus
B16 [35] = test: Compound was evaluated for the antineoplastic activity on B16 Melanoma cells at the optimal dose of 24 mg/kg through intraperitoneal route on days 1,5,9; assay type: functional, Mus musculus
P388 [36] = test: Compound was evaluated for the antineoplastic activity against P388 leukemia at an optimal dose of 100 mg/kg administered intraperitoneally; assay type: functional, Mus musculus; conditions: route intraperitoneal

With `CC1(C)CN1P(=O)(N1CCCCC1)N1CC1(C)C` (stereo not drawn) the T/C (B16 [1]) was 132% and the T/C (P388 [2]) was 218%.
`CCCNP(=O)(N1CC1(C)C)N1CC1(C)C` (stereo not drawn) gave a T/C (B16 [3]) of 162%, a Survivors (Mus musculus [4]) of 2 and a T/C (B16 [5]) of 144%. It also gave a T/C (P388 [2]) of 363%.
In the case of `CCOP(=O)(N1CC1(C)C)N1CC1(C)C` (stereo not drawn), the T/C (Colon 26 [6]) is reported as 130%, the T/C (B16 [7]) is reported as 188% and 119% and the T/C (M109 [8]) is reported as 146%. It also gave a T/C (P388 [9]) of 272%, a T/C (Colon 26 [10]) of 144% and a Survivors (Mus musculus [4]) of 2. For the same compound, the T/C (M109 [11]) was 104%.
`CCNP(=O)(N1CC1(C)C)N1CC1(C)C` (stereo not drawn) showed a T/C (B16 [5]) of 148% and a T/C (P388 [2]) of 288%.
With `CCCCNP(=O)(N1CC1(C)C)N1CC1(C)C` (stereo not drawn) the T/C (B16 [5]) was 157% and the T/C (P388 [2]) was 238%.
Compound `CN(C)CCCNP(=O)(N1CC1(C)C)N1CC1(C)C` (stereo not drawn) has a T/C (P388 [12]) of 231%, a T/C (Colon 26 [13]) of 170% and a Survivors (Mus musculus [14]) of 2. For the same compound, the T/C (B16 [3]; 80 mg/kg) was 210% and 172%.
In the case of `CC1(C)CN1P(=O)(N1CCOCC1)N1CC1(C)C` (stereo not drawn), the T/C (B16 [1]) is reported as 160% and the T/C (P388 [2]) is reported as 247%.
With `CC1(C)CN1P(=O)(NC1CCCCC1)N1CC1(C)C` (stereo not drawn) the T/C (P388 [2]) was 106%.
`CN(C)P(=O)(N1CC1(C)C)N1CC1(C)C` (stereo not drawn) showed a T/C (Colon 26 [15]) of 127%, a T/C (B16 [16]) of 118% and a T/C (Colon 26 [17]) of 125%. For the same compound, the T/C (B16 [18]) was 108%, the T/C (L1210 [19]) was 207% and the T/C (B16 [5]) was 153%. For the same compound, the T/C (P388 [20]) was 272%.
`CN1CCN(P(=O)(N2CC2(C)C)N2CC2(C)C)CC1` (stereo not drawn) showed a T/C (B16 [3]) of 170% and a T/C (P388 [20]) of 224%.
In the case of `COCCCNP(=O)(N1CC1(C)C)N1CC1(C)C` (stereo not drawn), the T/C (B16 [3]) is reported as 160%, the Survivors (Mus musculus [4]) is reported as 1 and the T/C (P388 [2]) is reported as 225%.
In the case of `CC1(C)CN1P(N)(=O)N1CC1(C)C` (stereo not drawn), the T/C (B16 [21]) is reported as 110%, the T/C (Colon 26 [15]) is reported as 221% and the T/C (B16 [7]) is reported as 310% and 181%. For the same compound, the T/C (B16 [22]) was 214%, the T/C (M109 [8]) was 157% and the T/C (Colon 26 [23]) was 190%. For the same compound, the T/C (Colon 26 [24]) was 127%, the T/C (M109 [25]) was 104% and the T/C (M109 [26]) was 99%. The T/C (L1210 [27]) was 164%, the Survivors (Mus musculus [14]) was 3 and 2 and the T/C (B16 [3]) was 210%. For the same compound, the Survivors (Mus musculus [28]) was 3 and 2, the T/C (B16 [5]; 120 mg/kg) was 191% and 180% and the T/C (B16 [29]) was 123%. The T/C (P388 [2]) was 206%.
With `CNP(=O)(N1CC1(C)C)N1CC1(C)C` (stereo not drawn) the T/C (B16 [16]) was 120%, the T/C (Colon 26 [30]) was 166% and the T/C (Colon 26 [31]) was 151%. The T/C (B16 [18]) was 126%, the Survivors (Mus musculus [4]) was 1 and the T/C (L1210 [32]) was 207%. It also gave a T/C (B16 [5]) of 153% and a T/C (P388 [20]) of 239%.
`O=C(O)CCCc1ccc(N(CCCl)CCCl)cc1` [CHLORAMBUCIL] gave a T/C (B16 [33]) of 125%, a T/C (B16 [34]) of 132% and a T/C (B16 [35]) of 121%.
In the case of `O=P1(N(CCCl)CCCl)NCCCO1` (stereo not drawn) [CYCLOPHOSPHAMIDE ANHYDROUS], the T/C (B16 [7]) is reported as 143% and 205%, the Survivors (Mus musculus [28]) is reported as 1 and the T/C (B16 [5]) is reported as 180%.
Work on `CCOC(=O)NP(=O)(N1CC1(C)C)N1CC1(C)C` (stereo not drawn) [METUREDEPA] yielded a T/C (P388 [36]) of 244%.
`CC1(C)CN1P(=O)(Nc1ccccc1)N1CC1(C)C` (stereo not drawn) [PHOSPHINIC ANILIDE DERIVATE] showed a T/C (P388 [2]) of 169%.
